High-throughput results: PubChem BioAssay, several laboratories
FLuc inhib CS = counter-screen for luciferase assay inhibitors: firefly luciferase inhibition. ATPLite firefly luciferase biochemical luminescence, 10 min. inhibition, % at 10 µM. 200,000 compounds, 1.5% hits. P08659;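 active = inhibition above about 50% when tested at 10 µM, limit read from the data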
Target sequence (P08659 whole entry, looked up): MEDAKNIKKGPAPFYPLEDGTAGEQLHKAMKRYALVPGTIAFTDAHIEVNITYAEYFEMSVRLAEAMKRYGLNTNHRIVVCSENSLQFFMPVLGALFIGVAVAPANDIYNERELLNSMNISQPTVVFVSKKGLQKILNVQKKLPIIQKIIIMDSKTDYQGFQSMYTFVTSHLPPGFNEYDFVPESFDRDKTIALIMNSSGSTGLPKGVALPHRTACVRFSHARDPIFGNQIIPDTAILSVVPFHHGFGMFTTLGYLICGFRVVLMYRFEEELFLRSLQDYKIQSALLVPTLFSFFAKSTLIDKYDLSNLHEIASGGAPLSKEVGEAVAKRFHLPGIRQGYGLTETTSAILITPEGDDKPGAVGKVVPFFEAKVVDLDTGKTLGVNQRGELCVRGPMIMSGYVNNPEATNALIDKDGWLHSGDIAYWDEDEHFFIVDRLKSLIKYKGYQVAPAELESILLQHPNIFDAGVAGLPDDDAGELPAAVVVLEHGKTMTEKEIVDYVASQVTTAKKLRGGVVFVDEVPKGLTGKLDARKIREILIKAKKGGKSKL
STAT1 activator = STAT1 signaling activation; 200,000 compounds, 2.6% hits; activation (% of control), % at 5.5 µM; NIH 3T3 STAT1-luciferase reporter, IFN-gamma, luminescence; 100% = IFN-gamma alone, no compound;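 active = activation above the screen-wide mean activation plus 3 SD, cut at about 130% in these data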;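 note: raw ratio to IFN-gamma control signal so 100% means no change and 0% no light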
NF-kB expr up = NF-kB expression increase, human neuronal cells. NF-kB reporter expression; active compounds read high. AID 1239. 190,000 compounds, 1.6% hits. fold change at 12.5 µM; in the data active = fold change above about 3.3
APP 5'UTR act = APP 5'UTR luciferase reporter activation; SH-SY5Y APP 5'UTR luciferase reporter, luminescence; zero percent = DMSO vehicle wells; AID 1276; 190,000 compounds, 1% hits; activation, % at 2 µM;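 active = activation above a set limit, based on mean plus 3 SD of controls, cut at about 140% in these data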
FLuc stim CS = firefly luciferase counter-screen for stimulation assays; P08659; ATPlite luciferase biochemical, luminescence, 10 min; 0 = ATP-free wells, 1 = DMSO control; AID 1027; activation factor at 10 µM; 200,000 tested, under 10 active;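 active = luciferase activation factor, scaled between plate controls, of at least 2 with compound at 10 µM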
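assay system = Luciferase/luciferin detection reagent, cell-free biochemical luciferase assay | also added = ATP substrate | times = 10 min post-reagent at room temperature | measured by = luminescence from luciferase reaction | measure = luciferase activation, seen as luminescence increase over controls | benchmarks = low control with PBS replacing ATP, high control enzyme plus ATP without compound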
* = called active by the depositor; . = no result shown. Hits are enriched below; roughly 4.3% of the tested compounds scored in any of these assays.

SMILES	FLuc inhib CS	STAT1 activator	NF-kB expr up	APP 5'UTR act	FLuc stim CS
CC(O)C(O)C(O)C(O)/C=N/NC(=O)c1ccccc1 (stereo unspecified)	-1	129*	1.1	56	1
COc1cnn(-c2ccc(C)cc2)c(=O)c1Cl	0	141*	2	24	1
Cc1nc(NC(=O)c2ccc(F)cc2)nc2cc3c(cc12)OCO3	4	110	0.77	9	1
CCSc1ncnc2c1oc1ccccc12	-1	109	1.3	-1	1
COc1ccc(C(=O)COC(=O)c2ccc(N(C)C)cc2)cc1	-6	113	1.1	13	1.1
O=C(/C=C/Nc1cccc(O)c1)c1ccccc1	95*	95	6.3*	184*	0.1
COc1ccc(C(=O)Nn2c(SCC(=O)NC3CCCCC3)nc3ccccc3c2=O)cc1	58*	74	1.6	110	0.4
N#C/C(=C/c1ccc(N2CCCCCC2)o1)c1ccc(Cl)cc1	-2	92	3.4*	6	1
CC(C)C(=O)c1cc2c(cc1NC(=O)c1ccccc1)OCCO2	-7	97	1.1	-3	1.1
CC1CCCN(C(=S)Nc2ccc(Nc3ccccc3)cc2)C1 (stereo unspecified)	0	136*	1.9	80	1
Cn1cccc1Cc1nnc(SCC(=O)NCC2CCCO2)n1C (stereo unspecified)	1	105	1.1	-2	1
O=C1/C(=C/c2ccc(F)cc2)CCC1C1CCCC1 (stereo unspecified)	45	106	1.8	96	0.6
Cc1ccc2nc(SCC(=O)NCc3ccco3)c(C#N)cc2c1	-6	105	2.9	137*	1.1
COc1cc2c(cc1OC)C(c1ccc(-c3ccc(Cl)cc3Cl)o1)=NCC2	-1	95	0.88	1	1
CC1(C)CC(=O)C=C(NNC(=O)c2ccccc2O)C1	91*	99	2.4	7	0.1
COc1ccc(OCc2cccc(C(=O)Nn3cc([N+](=O)[O-])cn3)c2)cc1	70*	21	7.4*	25	0.3
Cc1ccc(-c2nc3ccccc3[nH]2)cc1NC(=O)c1ccc2c(c1)OCO2	5	100	0.46	6	1
CCOC(=O)c1cc(C(=O)Nc2cccc(C)c2)nn1C	60*	135*	6.8*	130	0.4
COc1ccc(S(=O)(=O)NCCOc2cccc3cccnc23)cc1OC	-1	129*	1.1	6	1
CC(C)CC(=O)Nc1cccc(C(=O)Nc2ccccc2C(=O)O)c1	18	89	1.3	5	0.8
C/C(=N\O)c1ccc(N2C(=O)C3CC=C(Cl)CC3C2=O)cc1 (stereo unspecified)	-2	139*	2.1	144*	1
O=C(c1c(Cl)nc2sccn12)N1CCN(c2cccc(Cl)c2)CC1	-5	104	1.7	-94	1.1
CN1c2ccsc2C(O)=C(C(=S)Nc2ccc(F)c(Cl)c2)S1(=O)=O	7	93	1.2	-9	0.9
Cc1ccn2cc(-c3cccc(NC(=O)C(C)C)c3)nc2c1	57*	132*	2.3	41	0.4
COCc1nc2ccccc2n1Cc1c(F)cccc1Cl	-3	97	0.98	-1	1
SMILES	FLuc inhib CS	STAT1 activator	NF-kB expr up	APP 5'UTR act	FLuc stim CS
O=C(Cn1cnc2ccccc2c1=O)NCCC(=O)Nc1ccc2c(c1)OCO2	1	103	1.1	6	1
CCCOc1ccc(-c2cnc(N)s2)cc1	35	133*	2.2	88	0.7
COc1cccc(C(=O)Nc2ccc(-c3nnc(-c4ccco4)o3)cc2)c1	-4	86	0.86	27	1
O=C(NC12CC3CC(CC(C3)C1)C2)c1ccc(-c2ccc(Br)cc2)o1	17	144*	0.84	117	0.8
O=C(CCNc1ccc(Cc2ccncc2)cc1)c1ccc([N+](=O)[O-])cc1	-6	100	0.97	12	1.1
C=CCSC1=N/C(=C\c2cc(OCC)c(OC(C)=O)c([N+](=O)[O-])c2)C(=O)S1	1	96	1.6	1	1
C(=N\Nc1nc2ccccc2[nH]1)/C1CCCCC1	74*	124	1.2	44	0.3
COCC(C)n1c(C)cc(C(=O)CSc2nc3ccccc3c(=O)[nH]2)c1C (stereo unspecified)	5	85	0.98	0	0.9
CCN(CC)c1ccc(C=C2C(=O)OC3(CCCCC3)OC2=O)cc1	-5	101	1.2	-19	1
Cc1ccc(Nc2nnc(SCC(=O)N(C)C3CCS(=O)(=O)C3)s2)cc1 (stereo unspecified)	76*	98	1.9	6	0.2
COc1ccc(NC(=O)c2ccco2)c([N+](=O)[O-])c1	14	138*	2.5	49	0.9
O=C(O)/C(=C\c1cccs1)c1ccccc1	-3	100	0.96	8	1
COC(=O)c1cccc(COC(=O)c2cccnc2SC)c1	-6	113	3.5*	19	1.1
Cc1ccc(-c2csc3nnc(SCC(=O)Nc4cccc(C)n4)n23)cc1	-2	88	1.1	-4	1
CCc1nc(NCc2ccccn2)c2oc3ccccc3c2n1	-6	.	0.52	.	1.1
O=C(Nc1ccc(Br)cn1)c1ccc2nccnc2c1	.	149*	.	21	.
C/C(=N\Nc1ccc(F)cc1F)c1cccs1	-2	129*	1.4	12	1
Cc1nc(NCc2ccco2)c2c(C)c(C)sc2n1	-9	193*	1.3	-4	1.1
Cc1ccc(C(=O)Nc2nc3ccc(S(C)(=O)=O)cc3s2)s1	65*	146*	2.5	33	0.3
Cc1nnc(SCc2cnc(-c3ccc(C(C)C)cc3)s2)n1C	95*	66	5.7*	152*	0
COc1ccc(N2C(=O)CCC2=O)c(OC)c1	-4	140*	1.1	-8	1
Cn1c(CNc2ccccc2)nc2ccccc21	26	132*	2.9	79	0.7
O=c1c2ccccc2nnn1CSc1ncnc2ccccc12	-10	82	2.3	3	1.1
C/C(=N\Nc1nc2c(s1)CCCC2)c1ccccc1	14	149*	2.1	15	0.9
CC(NC(=O)c1cc(Br)ccc1Br)c1ccccc1 (stereo unspecified)	-6	91	0.98	-7	1.1
SMILES	FLuc inhib CS	STAT1 activator	NF-kB expr up	APP 5'UTR act	FLuc stim CS
CCC(=O)NC(c1ccccc1OC)c1ccc2cccnc2c1O (stereo unspecified)	-6	95	6.9*	-89	1.1
COc1cccc(-c2noc(-c3ccc4c(c3)OCO4)n2)c1	82*	62	5.7*	159*	0.2
COc1ccc(C2N(S(=O)(=O)c3ccccc3)CCN2S(=O)(=O)c2ccc(C)cc2)cc1 (stereo unspecified)	-4	94	1.5	.	1
O=C1NC2(CCCCC2)Cc2ccccc21	-9	97	0.97	-7	1.1
CCOC(=O)C1(Cc2cccc(F)c2)CCN(Cc2cnn(CC)c2C)CC1	1	89	0.95	-10	1
Cn1c(=N)n(CC(=O)c2cccs2)c2ccccc21	0	134*	3.9*	160*	1
